Experimental data as given in ChEMBL document CHEMBL3352456, “Design, synthesis and biological activity of a novel Rutin analogue with improved lipid soluble properties” (Bioorg Med Chem, 2015).
The source made the active and inactive calls. The calls are words filed in the database; no cut-off is given here.

Tests used:
K562 [1] = assay: Induction of apoptosis in human K562 cells assessed as early apoptotic cells at 5 uM after 3 days by Annexin-V staining-based assay (reference value: 5.41%); format: functional
Nannizzia gypsea [2] = assay: Antifungal activity against Microsporum gypseum (Bodin) Guiart and Grigorakis IHME 3999 assessed as growth inhibition at 100 ug/ml measured on day 7 by sabouraud dextrose agar diffusion method relative to control; format: functional; details: (Bodin) Guiart and Grigorakis IHME 3999, 168 h, read-out: GI
In short: (§1)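 Dermatophyte strains kept on Sabouraud dextrose agar slants. Mycelium disks (10 mm) from a stationary-phase culture grown at 26 ± 1 °C on cellophane over SDA to log phase, then moved onto SDA containing compound added from DMSO stock at 45 °C (final DMSO 0.1%; DMSO-only controls). Colony diameter measured daily for 7 days. % inhibition = (dex − dex')/dex × 100. Three replicates per concentration; mean of three independent experiments.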

K562 [3] = assay: Induction of apoptosis in human K562 cells assessed as early apoptotic cells at 10 uM after 3 days by Annexin-V staining-based assay (reference value: 5.41%); format: functional
[4] = Antioxidant activity assessed as superoxide anion radical scavenging by photochemiluminescence method relative to trolox using formulation containing O/W; format: physicochemical
Trichophyton violaceum [5] = assay: Antifungal activity against Trichophyton violaceum Malmsten CBS 459.61 assessed as growth inhibition at 100 ug/ml measured on day 7 by sabouraud dextrose agar diffusion method relative to control; format: functional; details: Malmsten CBS 459.61, 168 h, read-out: GI; in short: as §1
K562 [6] = assay: Induction of apoptosis in human K562 cells assessed as late apoptotic cells at 500 uM after 3 days by Annexin-V staining-based assay (reference value: 5.96%); format: functional
K562 [7] = assay: Induction of apoptosis in human K562 cells assessed as apoptotic cells at 1000 uM after 3 days by Annexin-V staining-based assay (reference value: 11.37%); format: functional
Trichophyton tonsurans [8] = assay: Antifungal activity against Trichophyton tonsurans Malmsten CBS 483.76 assessed as growth inhibition at 100 ug/ml measured on day 7 by sabouraud dextrose agar diffusion method relative to control; format: functional; details: Malmsten CBS 483.76, 168 h, read-out: GI; in short: as §1
Trichophyton rubrum [9] = assay: Antifungal activity against Trichophyton rubrum (Castellani) Sabouraud IHME 4321 assessed as growth inhibition at 100 ug/ml measured on day 7 by sabouraud dextrose agar diffusion method relative to control; format: functional; details: (Castellani) Sabouraud IHME 4321, 168 h, read-out: GI; in short: as §1
Paraphyton cookei [10] = assay: Antifungal activity against Nannizzia cajetani Ajello CBS 495.70 assessed as growth inhibition at 100 ug/ml measured on day 7 by sabouraud dextrose agar diffusion method relative to control; format: functional; details: Ajello CBS 495.70, 168 h, read-out: GI; in short: as §1
[11] = tested on: Trichophyton mentagrophytes; assay: Antifungal activity against Trichophyton mentagrophytes (Robin) Blanchard CBS 160.66 assessed as growth inhibition at 100 ug/ml measured on day 7 by sabouraud dextrose agar diffusion method relative to control; format: functional; details: (Robin) Blanchard CBS 160.66, 168 h, read-out: GI; in short: as §1
K562 [12] = assay: Induction of apoptosis in human K562 cells assessed as dead cells at 5 uM after 3 days by Annexin-V staining-based assay (reference value: 1.29%); format: functional
Paraphyton cookei [13] = assay: Antifungal activity against Nannizzia cajetani Ajello CBS 495.70 assessed as growth inhibition at 20 ug/ml measured on day 7 by sabouraud dextrose agar diffusion method relative to control; format: functional; details: Ajello CBS 495.70, 168 h, read-out: GI; in short: as §1
K562 [14] = assay: Induction of apoptosis in human K562 cells assessed as late apoptotic cells at 5 uM after 3 days by Annexin-V staining-based assay (reference value: 5.96%); format: functional
K562 [15] = assay: Induction of apoptosis in human K562 cells assessed as dead cells at 500 uM after 3 days by Annexin-V staining-based assay (reference value: 1.29%); format: functional
Trichophyton tonsurans [16] = assay: Antifungal activity against Trichophyton tonsurans Malmsten CBS 483.76 assessed as growth inhibition at 20 ug/ml measured on day 7 by sabouraud dextrose agar diffusion method relative to control; format: functional; details: Malmsten CBS 483.76, 168 h, read-out: GI; in short: as §1
K562 [17] = assay: Induction of apoptosis in human K562 cells assessed as live cells at 5 uM after 3 days by Annexin-V staining-based assay (reference value: 87.33%); format: functional
Epidermophyton floccosum [18] = assay: Antifungal activity against Epidermophyton floccosum (Hartz) Langeron and Milochevitch CBS 358.93 assessed as growth inhibition at 100 ug/ml measured on day 7 by sabouraud dextrose agar diffusion method relative to control; format: functional; details: (Hartz) Langeron and Milochevitch CBS 358.93, 168 h, read-out: GI; in short: as §1
Nannizzia gypsea [19] = assay: Antifungal activity against Microsporum gypseum (Bodin) Guiart and Grigorakis IHME 3999 assessed as growth inhibition at 20 ug/ml measured on day 7 by sabouraud dextrose agar diffusion method relative to control; format: functional; in short: as §1
K562 [20] = assay: Induction of apoptosis in human K562 cells assessed as early apoptotic cells at 500 uM after 3 days by Annexin-V staining-based assay (reference value: 5.41%); format: functional
Nannizzia gypsea [21] = assay: Antifungal activity against Nannizzia gypsea (Bodin) Guiart et Grigoraki CBS 286.63 assessed as growth inhibition at 100 ug/ml measured on day 7 by sabouraud dextrose agar diffusion method relative to control; format: functional; in short: as §1
K562 [22] = assay: Induction of apoptosis in human K562 cells assessed as late apoptotic cells at 10 uM after 3 days by Annexin-V staining-based assay (reference value: 5.96%); format: functional
K562 [23] = assay: Antiproliferative activity against human K562 cells assessed as cell number after 3 days by Coulter counter; details: K562, 72 h
K562 [24] = assay: Induction of apoptosis in human K562 cells assessed as live cells at 500 uM after 3 days by Annexin-V staining-based assay (reference value: 87.33%); format: functional
Trichophyton rubrum [25] = assay: Antifungal activity against Trichophyton rubrum (Castellani) Sabouraud IHME 4321 assessed as growth inhibition at 20 ug/ml measured on day 7 by sabouraud dextrose agar diffusion method relative to control; format: functional; details: (Castellani) Sabouraud IHME 4321, 168 h, read-out: GI; in short: as §1
[26] = tested on: Trichophyton mentagrophytes; assay: Antifungal activity against Trichophyton mentagrophytes (Robin) Blanchard CBS 160.66 assessed as growth inhibition at 20 ug/ml measured on day 7 by sabouraud dextrose agar diffusion method relative to control; format: functional; details: (Robin) Blanchard CBS 160.66, 168 h, read-out: GI; in short: as §1
K562 [27] = assay: Induction of apoptosis in human K562 cells assessed as late apoptotic cells at 1000 uM after 3 days by Annexin-V staining-based assay (reference value: 5.96%); format: functional
[28] = biological target: Nuclear factor NF-kappa-B complex (Homo sapiens) (UniProt Q00653+P19838+Q04206); assay: Inhibition of NF-kappaB (unknown origin)/32P-labeled oligonucleotide interaction at 0.1 to 10 mM after 20 mins by electrophoretic mobility shift assay; format: protein-complex assay
In short: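 Probe was a double-stranded 32P-labelled oligonucleotide (0.25 ng) in buffer of 10% glycerol, 0.05% NP-40, 10 mM Tris-HCl pH 7.5, 50 mM NaCl, 0.5 mM DTT and 10 mM MgCl2. Compound and probe were bound for 20 min at room temperature, then recombinant NF-kappaB p50 was added for a further 20 min. Samples were run on 6% polyacrylamide in 0.25× TBE at 200 V.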

Trichophyton violaceum [29] = assay: Antifungal activity against Trichophyton violaceum Malmsten CBS 459.61 assessed as growth inhibition at 20 ug/ml measured on day 7 by sabouraud dextrose agar diffusion method relative to control; format: functional; details: Malmsten CBS 459.61, 168 h, read-out: GI; in short: as §1
[30] = Antioxidant activity assessed as inhibition of AAPH-induced peroxyl radical generation by oxygen radical absorbance capacity assay relative to trolox; format: physicochemical
In short: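 Run at 37 °C and pH 7.4 with fluorescein (85 nM) as the probe and AAPH as the peroxyl radical source. Compounds were dissolved fresh in PBS. Fluorescence read at ex 485/em 538 nm every 5 min for up to 30 min after AAPH addition. Net area under the decay curve (blank minus sample) was calibrated against Trolox at 10–50 μM and given as Trolox equivalents.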

K562 [31] = assay: Induction of apoptosis in human K562 cells assessed as apoptotic cells at 5 uM after 3 days by Annexin-V staining-based assay (reference value: 11.37%); format: functional
[32] = Antioxidant activity assessed as superoxide anion radical scavenging by photochemiluminescence method relative to trolox; format: physicochemical
In short: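 Superoxide was generated photochemically from luminol under UV light (351 nm). Lag time (water-soluble, ACW) or integrated light emission over 180 s (lipid-soluble, ACL) was compared with a Trolox standard curve. Samples were centrifuged 5 min at 16000 g and diluted 1:40 in water (ACW) or methanol (ACL). Triplicate determinations.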

K562 [33] = assay: Induction of apoptosis in human K562 cells assessed as early apoptotic cells at 1000 uM after 3 days by Annexin-V staining-based assay (reference value: 5.41%); format: functional
K562 [34] = assay: Induction of apoptosis in human K562 cells assessed as dead cells at 1000 uM after 3 days by Annexin-V staining-based assay (reference value: 1.29%); format: functional
K562 [35] = assay: Induction of apoptosis in human K562 cells assessed as apoptotic cells at 500 uM after 3 days by Annexin-V staining-based assay (reference value: 11.37%); format: functional
K562 [36] = assay: Induction of apoptosis in human K562 cells assessed as live cells at 10 uM after 3 days by Annexin-V staining-based assay (reference value: 87.33%); format: functional
K562 [37] = assay: Induction of apoptosis in human K562 cells assessed as dead cells at 10 uM after 3 days by Annexin-V staining-based assay (reference value: 1.29%); format: functional
K562 [38] = assay: Induction of apoptosis in human K562 cells assessed as live cells at 1000 uM after 3 days by Annexin-V staining-based assay (reference value: 87.33%); format: functional
[39] = Antifungal activity against Microsporum canis Bodin CBS 4727 assessed as growth inhibition at 20 ug/ml measured on day 7 by sabouraud dextrose agar diffusion method relative to control; format: functional; in short: as §1
K562 [40] = assay: Induction of apoptosis in human K562 cells assessed as apoptotic cells at 10 uM after 3 days by Annexin-V staining-based assay (reference value: 11.37%); format: functional
Nannizzia gypsea [41] = assay: Antifungal activity against Nannizzia gypsea (Bodin) Guiart et Grigoraki CBS 286.63 assessed as growth inhibition at 20 ug/ml measured on day 7 by sabouraud dextrose agar diffusion method relative to control; format: functional; in short: as §1
[42] = Antifungal activity against Microsporum canis Bodin CBS 4727 assessed as growth inhibition at 100 ug/ml measured on day 7 by sabouraud dextrose agar diffusion method relative to control; format: functional; in short: as §1
Epidermophyton floccosum [43] = assay: Antifungal activity against Epidermophyton floccosum (Hartz) Langeron and Milochevitch CBS 358.93 assessed as growth inhibition at 20 ug/ml measured on day 7 by sabouraud dextrose agar diffusion method relative to control; format: functional; details: (Hartz) Langeron and Milochevitch CBS 358.93, 168 h, read-out: GI; in short: as §1

Sequence of Nuclear factor NF-kappa-B complex (Homo sapiens) (P19838 whole entry, looked up): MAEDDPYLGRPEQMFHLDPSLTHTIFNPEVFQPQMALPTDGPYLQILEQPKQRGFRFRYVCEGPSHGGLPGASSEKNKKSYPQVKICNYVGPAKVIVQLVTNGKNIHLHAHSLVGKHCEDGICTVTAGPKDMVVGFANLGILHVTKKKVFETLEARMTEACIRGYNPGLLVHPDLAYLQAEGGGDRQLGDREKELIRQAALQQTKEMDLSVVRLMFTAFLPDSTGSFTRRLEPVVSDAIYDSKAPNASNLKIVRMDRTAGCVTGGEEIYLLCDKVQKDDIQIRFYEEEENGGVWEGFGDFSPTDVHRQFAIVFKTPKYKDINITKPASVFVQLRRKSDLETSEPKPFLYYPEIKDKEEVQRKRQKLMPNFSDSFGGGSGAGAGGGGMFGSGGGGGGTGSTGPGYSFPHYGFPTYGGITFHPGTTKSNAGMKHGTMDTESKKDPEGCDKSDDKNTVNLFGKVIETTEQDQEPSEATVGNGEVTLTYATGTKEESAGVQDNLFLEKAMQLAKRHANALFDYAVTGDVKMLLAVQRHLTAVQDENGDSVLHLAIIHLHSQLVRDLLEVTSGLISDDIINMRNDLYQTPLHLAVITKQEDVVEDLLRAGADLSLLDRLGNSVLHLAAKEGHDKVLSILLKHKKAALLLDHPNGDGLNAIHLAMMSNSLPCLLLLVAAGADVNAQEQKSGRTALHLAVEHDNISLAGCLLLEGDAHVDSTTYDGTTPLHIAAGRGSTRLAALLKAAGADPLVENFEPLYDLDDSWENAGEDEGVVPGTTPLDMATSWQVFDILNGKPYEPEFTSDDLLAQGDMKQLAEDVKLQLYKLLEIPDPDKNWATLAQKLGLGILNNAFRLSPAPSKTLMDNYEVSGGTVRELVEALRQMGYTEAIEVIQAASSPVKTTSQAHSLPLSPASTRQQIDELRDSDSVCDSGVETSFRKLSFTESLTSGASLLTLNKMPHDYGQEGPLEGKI
Sequence of Nuclear factor NF-kappa-B complex (Homo sapiens) (Q00653 whole entry, looked up): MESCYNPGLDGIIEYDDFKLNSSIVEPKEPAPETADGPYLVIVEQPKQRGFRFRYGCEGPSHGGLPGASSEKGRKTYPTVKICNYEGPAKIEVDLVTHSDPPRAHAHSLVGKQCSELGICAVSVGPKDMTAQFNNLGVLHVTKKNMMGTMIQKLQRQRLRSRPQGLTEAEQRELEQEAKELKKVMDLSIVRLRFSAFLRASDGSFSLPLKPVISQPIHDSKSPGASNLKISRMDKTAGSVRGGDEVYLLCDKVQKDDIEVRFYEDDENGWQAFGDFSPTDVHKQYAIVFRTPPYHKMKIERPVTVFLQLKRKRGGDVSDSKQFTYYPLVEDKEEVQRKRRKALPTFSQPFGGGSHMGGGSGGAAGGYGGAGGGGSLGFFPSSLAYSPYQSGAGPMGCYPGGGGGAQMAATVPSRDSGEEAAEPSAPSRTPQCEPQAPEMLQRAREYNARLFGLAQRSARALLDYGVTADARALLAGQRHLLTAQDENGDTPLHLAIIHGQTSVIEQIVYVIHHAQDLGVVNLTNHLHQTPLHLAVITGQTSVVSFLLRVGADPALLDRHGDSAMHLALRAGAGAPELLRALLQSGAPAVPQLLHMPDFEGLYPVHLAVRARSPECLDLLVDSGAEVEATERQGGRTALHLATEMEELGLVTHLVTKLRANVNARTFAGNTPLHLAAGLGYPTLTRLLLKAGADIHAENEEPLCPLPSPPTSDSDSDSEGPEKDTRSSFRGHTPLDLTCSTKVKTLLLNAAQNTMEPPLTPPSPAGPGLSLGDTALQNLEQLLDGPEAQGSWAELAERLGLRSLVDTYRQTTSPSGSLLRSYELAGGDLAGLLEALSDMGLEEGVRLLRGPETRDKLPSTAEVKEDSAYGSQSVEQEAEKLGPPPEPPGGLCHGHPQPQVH
Sequence of Nuclear factor NF-kappa-B complex (Homo sapiens) (Q04206 whole entry, looked up): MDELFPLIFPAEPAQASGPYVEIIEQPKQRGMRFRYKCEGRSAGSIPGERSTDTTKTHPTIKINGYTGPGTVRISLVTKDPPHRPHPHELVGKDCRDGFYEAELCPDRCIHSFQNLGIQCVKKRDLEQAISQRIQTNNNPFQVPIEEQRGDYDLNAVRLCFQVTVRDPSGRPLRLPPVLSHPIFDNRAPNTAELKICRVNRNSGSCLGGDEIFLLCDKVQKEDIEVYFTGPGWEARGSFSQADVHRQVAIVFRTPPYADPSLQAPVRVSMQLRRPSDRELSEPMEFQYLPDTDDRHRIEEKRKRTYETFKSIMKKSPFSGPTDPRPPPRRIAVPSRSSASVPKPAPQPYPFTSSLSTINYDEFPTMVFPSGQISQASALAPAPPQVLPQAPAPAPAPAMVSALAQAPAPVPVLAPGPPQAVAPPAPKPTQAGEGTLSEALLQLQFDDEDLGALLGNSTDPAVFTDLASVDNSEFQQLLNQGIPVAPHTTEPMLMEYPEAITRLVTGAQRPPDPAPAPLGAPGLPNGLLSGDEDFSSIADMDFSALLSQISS

C[C@@H]1O[C@@H](OC[C@H]2O[C@@H](Oc3c(-c4ccc(O)c(O)c4)oc4cc(O)cc(O)c4c3=O)[C@H](O)[C@@H](O)[C@@H]2O)[C@H](O)[C@H](O)[C@H]1O [RUTIN]
Activity (K562 [1]): inactive
inhibition of growth at 100 µg/mL (Nannizzia gypsea [2]): 4.1%
Activity (K562 [3]): inactive
Activity [4]: 5.04 µmol/g
inhibition of growth at 100 µg/mL (Trichophyton violaceum [5]): 4.2%
Activity (K562 [6]): 4.05%
Activity (K562 [7]): 14.75%
inhibition of growth at 100 µg/mL (Trichophyton tonsurans [8]): 2.8%
inhibition of growth at 100 µg/mL (Trichophyton rubrum [9]): 9.9%
inhibition of growth at 100 µg/mL (Paraphyton cookei [10]): 12.3%
inhibition of growth at 100 µg/mL [11]: 3.3%
Activity (K562 [12]): inactive
inhibition of growth at 20 µg/mL (Paraphyton cookei [13]): 3.3%
Activity (K562 [14]): inactive
Activity (K562 [15]): 0.65%
inhibition of growth at 20 µg/mL (Trichophyton tonsurans [16]): 0%
Activity (K562 [17]): inactive
inhibition of growth at 100 µg/mL (Epidermophyton floccosum [18]): 2.2%
growth inhibition (GI) (Nannizzia gypsea [19]): inactive
Activity (K562 [20]): 9.15%
growth inhibition (GI) (Nannizzia gypsea [21]): inactive
Activity (K562 [22]): inactive
IC50 (K562 [23]): 897 µM
Activity (K562 [24]): 88.15%
inhibition of growth at 20 µg/mL (Trichophyton rubrum [25]): 6.1%
inhibition of growth at 20 µg/mL [26]: 0%
Activity (K562 [27]): 6.15%
inhibition [28]: Active
inhibition of growth at 20 µg/mL (Trichophyton violaceum [29]): 2.1%
Activity [30]: 10708.06 µmol/g
Activity (K562 [31]): inactive
Activity [32]: 1883.08 µmol/g
Activity (K562 [33]): 8.6%
Activity (K562 [34]): 0.4%
Activity (K562 [35]): 13.2%
Activity (K562 [36]): inactive
Activity (K562 [37]): inactive
Activity (K562 [38]): 84.85%
growth inhibition (GI) [39]: inactive
Activity (K562 [40]): inactive
growth inhibition (GI) (Nannizzia gypsea [41]): inactive
growth inhibition (GI) [42]: inactive
inhibition of growth at 20 µg/mL (Epidermophyton floccosum [43]): 1.9%
